The list is not random: actives were taken first. Their share in the collection is about 5.4%.
T cruzi repl – T. cruzi replication inhibition. T. cruzi beta-gal in NIH3T3, luminescence, 90 h. inhibition, % (no concentration beside the values). AID 1885. hit rate 1.4% among 300,000;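 active = mean inhibition across valid replicates above about 55%, limit read from the data; inconclusive = mean below that limit but half or more replicates reach it; inactive = mean below it, under half of replicates reach it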;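 also: signal also drops with host cell toxicity which is not excluded here; 0% = plate median of DMSO wells and 100% = zero luminescence signal; higher percent means less beta-gal luminescence so fewer parasites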
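System: Mouse NIH/3T3 fibroblasts infected with β-gal-expressing T. cruzi Tulahuen C4 | Quantity: NIH/3T3 cells, 5,000 per well | Reagent: 5000 reporter trypomastigotes per well | Dosing: Compound pinned at 50 nL/well, DMSO | Schedule: 3 h host attachment, then at least 90 h co-culture | Detection: GalScreen luminescence, 60 min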
CSC inhib – blocks cancer stem cells. cancer stem cell-like cells viability, luminescence. inhibition, % at 7.5 µM. hit rate 1.1% among 300,000. AID 2717; in the data active = inhibition above about 75%; inconclusive = no clear call, values can overlap the other calls; tested in HMLE shEcad cells
SKKanGAS inh – inhibitors of SKKanGAS S. pyogenes growth in kanamycin (SK-promoter or general growth effect); inhibition, % at 7.5 µM; BacTiter-Glo, 6 h; hit rate 1.3% among 300,000; AID 1662;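 active = mean replicate score, as percent of positive control median, at least 50; inconclusive = mean below 50 but one replicate at or above 50; inactive = mean and every replicate below 50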;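 also: strain carries kanamycin resistance gene driven by streptokinase promoter and grows in 40 µg/ml kanamycin; loss of luminescence reflects streptokinase promoter inhibition or plain growth inhibition; 0% = median of DMSO wells and 100% = positive control at its reference dose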
Mdm2-MdmX inh – inhibitors of human Mdm2/MdmX interaction; O15151+Q00987; SaOS-2 split-luciferase Mdm2/MdmX complementation, luminescence; inhibition, % at 8 µM; hit rate 3% among 330,000; AID 485346;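 active = inhibition of at least 50% at 8 µM in the primary screen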
aSyn UTR inh – 5' untranslated region of α-synuclein, MLPCN primary screen. hit rate 0.82% among 300,000. alpha-synuclein 5'UTR reporter, inhibitor activity. inhibition, % (tested at 7.5 µM); in the data active = inhibition above about 60%; inconclusive = no clear call, values can overlap the other calls;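 also: H4 neuroglioblastoma cells stably carrying SNCA 5'UTR luciferase fusion; 0% = DMSO wells and 100% = positive control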
Starred values were filed as active, the others as inactive; ? = inconclusive; · = no result given.

SMILES | T cruzi repl | CSC inhib | SKKanGAS inh | Mdm2-MdmX inh | aSyn UTR inh
O=C1CCCc2c1[nH]c1ccc(Cl)cc21 | 0 | -12 | -4 | 31 | 63*
CCCCNC(=O)CNC(=S)N(Cc1cc(OC)c(OC)c(OC)c1)C1CCCC1 | 7 | -1 | -18 | 14 | -19
O=C(Nc1ccc(N2C(=O)C3C4C=CC(C4)C3C2=O)cc1)Nc1cccnc1 (centres undefined) | -12 | -11 | -2 | -17 | 9
CCOC(=O)c1sc(NC(=O)CN2C(=O)NC3(CC(C)CC(C)(C)C3)C2=O)cc1C (centres undefined) | 59* | 43 | 25 | 11 | 22
O=C(C[n+]1cccc2ccccc21)c1ccc(Br)cc1 | 8 | -1 | 16 | 12 | -13
CN(CCc1ccccn1)Cc1ccc(Cl)cc1 | 56* | -18 | 0 | 15 | -1
Cc1ccc2nc(CSc3nnc4ccccn34)cc(=O)n2c1 | -1 | -5 | -18 | 15 | -13
CC(C)c1cc(C(C)C)c(S(=O)(=O)N2c3ccccc3[C@]3(Br)C[C@H]4C(=O)N[C@@H](Cc5ccccc5)C(=O)N4[C@H]23)c(C(C)C)c1 | 55* | · | 30 | · | 65*
c1ccc(C[n+]2c(-c3ccccc3)csc2Nc2ccccc2)cc1 | 19 | 83* | 1 | -15 | -40
CCOc1ccc(CSCCNC(=S)Nc2ccccc2)cc1 | -13 | 12 | -9 | 9 | 17
Cc1cc(C)cc(C(=O)N2CCC3(CC2)NCCc2[nH]cnc23)c1 | 2 | -4 | -3 | 18 | 4
Cc1cccc(OCCCCc2c(C)n[nH]c2C)c1C | -5 | 25 | 99* | 17 | -23
COc1cccc(NC(=O)NC(=O)c2c(C)cc(Cl)nc2Cl)c1 | -6 | 17 | -3 | -14 | 35
C=C[C@@]1(C)CC(=O)[C@]2(O)[C@@]3(C)[C@@H](O)CCC(C)(C)[C@@H]3[C@H](O)[C@H](OC(C)=O)[C@@]2(C)O1 | -22 | 7 | -3 | 31 | 72*
COc1ccc(C(=O)c2ccc(N3CCN(C4CC(=O)NC4=O)CC3)cc2)cc1F (centres undefined) | -17 | 2 | 73* | 13 | 21
O=C(Cc1cccs1)NNC(=S)NC(=O)c1ccccc1 | -18 | -6 | 56* | 6 | -2
COc1ccc(C(=O)NC(=S)Nc2ccc(CN3CCCCC3)cc2)cc1Cl | 51 | · | 4 | 25 | -47
Cc1ccccc1OCC(=O)Nc1ccc(C(=O)Nc2ccccc2C(=O)O)cc1 | 3 | 16 | 59* | 1 | -3
O=C1c2c(Br)c(Br)c(Br)c(Br)c2C(=O)N1c1ccccn1 | -46 | 84* | -5 | 33 | -112
Cc1c(O)ccc2c(CN3CCN(Cc4ccccc4)CC3)cc(=O)oc12 | 56* | 1 | 1 | -9 | 8
CCS(=O)(=O)C1=NSC2=NC(=O)/C(=C\c3ccc(OC(=O)c4ccco4)cc3)C(=N)N21 | 4 | -9 | 3 | 11 | -9
O=C(Nc1cccc2ccccc12)c1ccc([N+](=O)[O-])s1 | 57* | 33 | 4 | 48 | -45
CC1CCC2C(=O)N(c3ccc(C(=O)Oc4cccc5cccnc45)cc3)C(=O)C2C1 (centres undefined) | -6 | -13 | -2 | -18 | 11
CC(=O)C1=C(C)NC(SCC(=O)c2ccc(Cl)cc2Cl)=C(C#N)C1c1ccco1 (centres undefined) | 66* | 22 | 18 | 25 | -19
COc1cc2c(cc1NC(=O)COC(=O)[C@@H](NS(=O)(=O)c1cccc(Cl)c1)C(C)C)oc1ccccc12 | 9 | 10 | 34 | 21 | -103
SMILES | T cruzi repl | CSC inhib | SKKanGAS inh | Mdm2-MdmX inh | aSyn UTR inh
COc1ccc(CNc2nc3c(c(=O)n(Cc4ccc(Br)cc4)c(=O)n3C)n2C)cc1 | -10 | -1 | 54* | 26 | 52
CCCCCCSc1nsc(NC(=O)CC(C)C)n1 | 39 | 91* | 10 | -65 | 3
Cc1cc(C)c(C#N)c(N2CCN(c3ccccc3F)CC2)n1 | -2 | 5 | 50* | 12 | 17
Cc1nc(C)c(-c2csc(Nc3ccc(N)cc3)n2)s1 | -11 | 25 | 23 | -2 | -42
Cc1cc(=O)[nH]c(SCC(=O)Nc2cccc3ccccc23)c1C#N | -36 | · | 8 | 6 | -61
CC(C)NC(=S)N/N=C1\CCCCc2ccccc21 | 53 | -2 | 13 | -7 | 1
COc1ccc(C)cc1NC(=O)CSc1nnc(COc2ccc(Cl)cc2)n1Cc1ccco1 | 17 | 79* | 22 | 29 | 16
Cc1ccc(-c2cc(C(F)F)n3ncc(C(=O)N4CCCc5ccccc54)c3n2)cc1 | 10 | -18 | 4 | 16 | 16
CNC(=O)C1CCN(S(=O)(=O)c2c(C)noc2/C=C/c2ccccc2F)CC1 | 3 | 4 | -3 | -21 | -69
O=C(NC(=S)NCCc1ccccc1)C1CCCCC1 | 13 | 102* | 0 | 8 | -37
COc1ccc(C(=O)COC(=O)c2cccc(-n3cnnn3)c2)c(OC)c1 | -13 | 1 | -4 | -57 | -104
COc1cc(OC)c(C(=O)OCC(=O)Nc2ccc(S(=O)(=O)N3CCOCC3)cc2)cc1OC | · | -9 | · | 15 | ·
Cc1cccc(OCCCOc2cccc3cccnc23)c1C | 3 | -7 | 58* | -12 | -39
CC(=O)Nc1ccc(N2C(=O)CSC2c2cccc(Br)c2)cc1 (centres undefined) | -7 | 11 | -2 | 16 | -8
COc1ccc(-c2sc3cc4c(cc3c2-c2ccc(OCCN3CCOCC3)cc2)OCO4)cc1 | · | 125* | · | 17 | ·
COc1cc2nc(=S)n3[nH]c(COc4ccccc4C)nc3c2cc1OC | -44 | 14 | 64* | 4 | 35
Cc1ccc2sc(N(CCCN(C)C)C(=O)c3ccc(Br)s3)nc2c1C | 70* | 29 | -5 | 39 | -47
C=C1CCN([C@@H](CC(C)C)C(=O)Nc2nc3ccc(Cl)cc3s2)S(=O)(=O)c2ccccc21 | 10 | 102* | 19 | 28 | -12
O=C(CC(c1ccc(F)cc1)c1ccco1)Nc1nccs1 (centres undefined) | 2 | -6 | -3 | 10 | -4
CS(=O)(=O)NCCSCc1c(Cl)cccc1Cl | 75* | -17 | -13 | 21 | 25
O=S1(=O)C=C(Sc2nc3ccccc3s2)c2ccccc21 | 69* | 141* | -11 | -15 | -14
O=C(CSc1oc(-c2cccs2)nc1S(=O)(=O)c1ccccc1)NC1CCCCC1 | 60* | · | 2 | 17 | 21
COc1ccc(-n2cc3c(-c4cccc(Br)c4)nnc(C)c3n2)cc1 | 41 | 3 | 28 | 32 | 21
Clc1ccc(CSc2nnc(-c3cccnc3)n2Cc2ccco2)c(Cl)c1 | 4 | 86* | 4 | -16 | 5
CC(=O)Nc1cccc(NC(C)=C(C#N)C#N)c1 | -12 | -16 | -15 | 10 | -4
Cc1cccc(NC(=S)NN2CCN(C)CC2)c1 | 0 | -1 | 4 | 2 | -9
O=C(NCc1cccnc1)Nc1ccc(Cl)cc1 | -3 | -7 | 6 | -8 | -9
Cc1ccc(Nc2nc3ccccc3[nH]2)nc1 | 36 | -1 | 66* | -57 | -220
Cc1ccc(N(CC2CO2)S(=O)(=O)c2ccccc2[N+](=O)[O-])cc1 (centres undefined) | -4 | -11 | -4 | 6 | -15
O=C(C[n+]1cc(-c2ccccc2)n2c1CCCCC2)c1ccc(Br)cc1 | 20 | -2 | 5 | 35 | 13

Compound activity from PubChem.
